This passage reports Ratio, IC50 and I50 results from ChEMBL document CHEMBL1124246, “Evaluation of the side arm of (naphthylvinyl)pyridinium inhibitors of choline acetyltransferase” (J Med Chem, 1988).

Experiment [1] is described as follows: Degree of specificity expressed as the ratio of I50 of AChE to I50 of ChAT. The method in brief: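 Ratio of AChE I50 to ChAT I50. ChAT: partially purified rat brain enzyme, 3 min at 37 °C, 0.1 mM [14C]acetyl-CoA, 5 mM choline. AChE: commercial enzyme, 10 min at 37 °C, [14C]acetylcholine, 1% Triton-X. Radiometric read-out for both; inhibitors tested 10^-3–10^-8 M.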

In another experiment the target is T1, Acetylcholinesterase (Rattus norvegicus, UniProt P37136).
T1 sequence (P37136 whole entry): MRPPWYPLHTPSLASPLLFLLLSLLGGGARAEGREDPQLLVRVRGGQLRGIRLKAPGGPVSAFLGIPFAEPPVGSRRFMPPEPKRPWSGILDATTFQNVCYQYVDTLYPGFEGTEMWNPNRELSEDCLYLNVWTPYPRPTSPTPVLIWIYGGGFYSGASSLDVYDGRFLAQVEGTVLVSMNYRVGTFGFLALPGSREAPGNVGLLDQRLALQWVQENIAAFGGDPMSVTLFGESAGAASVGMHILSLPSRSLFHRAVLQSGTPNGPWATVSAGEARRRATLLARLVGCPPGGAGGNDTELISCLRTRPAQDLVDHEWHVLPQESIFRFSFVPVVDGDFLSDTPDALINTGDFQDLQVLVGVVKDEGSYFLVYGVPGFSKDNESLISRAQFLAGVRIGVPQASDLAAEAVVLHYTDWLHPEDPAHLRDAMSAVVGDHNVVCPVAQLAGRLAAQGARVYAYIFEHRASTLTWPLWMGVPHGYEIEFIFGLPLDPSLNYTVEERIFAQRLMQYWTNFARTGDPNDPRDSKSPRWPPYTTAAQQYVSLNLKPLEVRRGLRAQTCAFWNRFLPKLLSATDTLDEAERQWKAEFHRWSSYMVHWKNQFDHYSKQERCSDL
The experiment can be described thus: Inhibition of acetylcholinesterase (AChE) activity. The following applies: read-out: I50.

Experiment [2] deals with T2, Choline O-acetyltransferase (Rattus norvegicus, UniProt P32738).
T2 sequence (P32738 whole entry): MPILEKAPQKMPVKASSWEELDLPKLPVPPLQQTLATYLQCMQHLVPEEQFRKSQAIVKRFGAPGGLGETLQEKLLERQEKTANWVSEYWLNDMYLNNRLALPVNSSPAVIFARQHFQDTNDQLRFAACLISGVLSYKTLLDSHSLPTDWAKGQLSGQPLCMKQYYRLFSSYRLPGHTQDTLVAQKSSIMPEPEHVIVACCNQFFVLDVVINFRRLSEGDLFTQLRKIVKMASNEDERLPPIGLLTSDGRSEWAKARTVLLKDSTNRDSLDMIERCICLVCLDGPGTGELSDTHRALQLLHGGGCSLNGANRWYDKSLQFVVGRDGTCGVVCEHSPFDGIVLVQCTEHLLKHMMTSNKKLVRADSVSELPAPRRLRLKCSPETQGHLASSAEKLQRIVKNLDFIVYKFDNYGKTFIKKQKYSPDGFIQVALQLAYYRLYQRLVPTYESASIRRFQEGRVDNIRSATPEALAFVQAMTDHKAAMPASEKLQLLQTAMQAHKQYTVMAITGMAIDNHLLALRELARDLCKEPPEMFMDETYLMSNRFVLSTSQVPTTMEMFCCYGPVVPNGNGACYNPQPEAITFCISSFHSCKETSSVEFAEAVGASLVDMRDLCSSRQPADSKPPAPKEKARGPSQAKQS
The experiment can be described thus: (§1) Inhibition of choline acetyltransferase (ChAT) activity. Particulars: read-out: I50.

Experiment [3] has as its target T2, Choline O-acetyltransferase. The experiment is described as §1. Particulars: read-out: I50. The method in brief:
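Rat brain enzyme, partially purified (through CM-Sephadex batch elution), stored -20 °C, diluted for linear kinetics. Radiolabelled product counted by scintillation. Inhibitors tested 10^-3–10^-8 M; I50 reported.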
This is another data set of the same source.

Experiment [4] has as its target T3, Acetylcholinesterase (Rattus norvegicus) (UniProt P37136).
T3 sequence (whole entry): T1 sequence (P37136 whole entry)

The target of experiment [5] is T4, Choline O-acetyltransferase (Rattus norvegicus) (UniProt P32738).
T4 sequence (whole entry): T2 sequence (P32738 whole entry)
The experiment can be described thus: Inhibition of choline acetyltransferase (ChAT) activity; NI is no inhibition observed up to 0.001 M.

Calls of active or inactive are those of the source. The rule behind the calls is not given here. Where only a bound is given, the exact number is not on record here.

For `Cc1c[n+](CCC(=O)O)ccc1/C=C/c1cccc2ccccc12`, the Ratio in experiment [1] came to 17. Moreover, the IC50 on Acetylcholinesterase was determined as 750 µM; in experiment [2], 45 µM.
The corresponding values for `CCOC(=O)C[n+]1ccc(/C=C/c2cccc3ccccc23)c(C)c1` are 8, 10 µM and 1.2 µM.
`CCNC(=O)NC(=O)CBr`: in experiment [3], the IC50 was 250 µM. In experiment [4], the I50 entry was “inactive”.
With `Cc1c[n+](CC(N)=O)ccc1/C=C/c1cccc2ccccc12`, the Ratio in experiment [1] turned out to be 132. Further, the IC50 at Acetylcholinesterase was 45 µM; in experiment [2], 0.34 µM.
The matching figures for `OCC[n+]1ccc(/C=C/c2cccc3ccccc23)cc1`: 40, 68 µM and 1.7 µM.
The matching figures for `CCOC(=O)C(C(=O)OCC)[n+]1ccc(/C=C/c2cccc3ccccc23)cc1`: 24, 500 µM and 21 µM.
The matching figures for `CC(=O)C[n+]1ccc(/C=C/c2cccc3ccccc23)cc1`: 8, 31 µM and 3.7 µM.
On to `O=C(O)C[n+]1ccc(/C=C/c2cccc3ccccc23)cc1`, for which, in experiment [1], the Ratio was more than 22. Moreover, in experiment [4], the I50 result is “inactive”. Further, in experiment [2], the IC50 was 46 µM.
Regarding `Cc1c[n+](CCO)ccc1/C=C/c1cccc2ccccc12`, the Ratio in experiment [1] was 16. In addition, the results for the IC50 (at Acetylcholinesterase; in experiment [2]) were 27 µM and 1.7 µM, respectively.
On to `O=C(O)CC[n+]1ccc(/C=C/c2cccc3ccccc23)cc1`, for which the Ratio in experiment [1] worked out at 25. Further, the values for the IC50 (on Acetylcholinesterase; in experiment [2]) were 1000 µM and 40 µM, respectively.
The matching figures for `C[n+]1ccc(/C=C/c2cccc3ccccc23)cc1`: 77, 30 µM and 0.39 µM.
Regarding `CCC[n+]1ccc(/C=C/c2cccc3ccccc23)cc1`, in experiment [1], the Ratio is 92. In addition, the IC50 at Acetylcholinesterase was determined as 17.5 µM; in experiment [2], 0.19 µM.
Take `O=C(CO)C[n+]1ccc(/C=C/c2cccc3ccccc23)cc1`: the Ratio in experiment [1] is more than 200. Further, the IC50 in experiment [2] came to 3 µM.
On to `OCCC[n+]1ccc(/C=C/c2cccc3ccccc23)cc1`, for which, in experiment [1], the Ratio is 28. The IC50 on Acetylcholinesterase is 36 µM; in experiment [2] it was 1.3 µM.
The corresponding values for `NCCC[n+]1ccc(/C=C/c2cccc3ccccc23)cc1` are 42, 220 µM and 5.3 µM.
Regarding `NC(=O)NC(=O)CBr`, in experiment [3], the IC50 came out at 130 µM. Besides, the I50 entry in experiment [4] is “inactive”.
For the molecule `NC(=O)C[n+]1ccc(/C=C/c2cccc3ccccc23)cc1`, the Ratio in experiment [1] was determined as 296. For the same molecule, the values for the IC50 (at Acetylcholinesterase; in experiment [2]) were 80 µM and 0.27 µM, respectively.
With `O=C(CBr)C[n+]1ccc(/C=C/c2cccc3ccccc23)cc1`, the Ratio in experiment [1] was 4. For the same molecule, the IC50 on Acetylcholinesterase came to 40 µM; in experiment [2] it was 10 µM.
The corresponding values for `NC(=O)NC(=O)C[n+]1ccc(/C=C/c2cccc3ccccc23)cc1` are 38, 140 µM and 3.7 µM.
The corresponding values for `CCNC(=O)NC(=O)C[n+]1ccc(/C=C/c2cccc3ccccc23)cc1` are 33, 130 µM and 3.9 µM.
On to `C[N+]1=CC=NC1/C=C/c1cccc2ccccc12` (stereo not given), for which, on Acetylcholinesterase, the IC50 came to 51 µM. Further, in experiment [5], the I50 entry is “inactive”.
As to `Cc1c[n+](CCN)ccc1/C=C/c1cccc2ccccc12`, the Ratio in experiment [1] turned out to be 6. In addition, the IC50 on Acetylcholinesterase is 30 µM; in experiment [2] it was 5 µM.
`Cc1cnccc1/C=C/c1cccc2ccccc12`: the Ratio in experiment [1] was more than 25. Moreover, in experiment [4], the I50 entry was “inactive”. In experiment [2], the IC50 was 40 µM.
Regarding `CCOC(=O)C[n+]1ccc(/C=C/c2cccc3ccccc23)cc1`, the Ratio in experiment [1] came to 32. For the same molecule, the IC50 on Acetylcholinesterase is 32 µM; in experiment [2], 1 µM.
Take `C(=C\c1cccc2ccccc12)/c1ccncc1`: in experiment [1], the Ratio is more than 26. For the same molecule, the I50 result in experiment [4] was “inactive”. In addition, the IC50 in experiment [2] turned out to be 38 µM.
Take `CCCC[n+]1ccc(/C=C/c2cccc3ccccc23)cc1`: the Ratio in experiment [1] stood at 11. Besides, the IC50 at Acetylcholinesterase was 3.9 µM; in experiment [2], 0.37 µM.
The matching figures for `NCC[n+]1ccc(/C=C/c2cccc3ccccc23)cc1`: 16, 64 µM and 3.9 µM.
The matching figures for `CCCCCCC(C)OC(=O)CC(=O)C[n+]1ccc(/C=C/c2cccc3ccccc23)cc1` (stereo not given): 7, 350 µM and 50 µM.
